The source of these data is ChEMBL document CHEMBL1125434, “Preparation and in vitro and in vivo evaluation of quinolones with selective activity against gram-positive organisms” (1992).

The MIC is the smallest concentration in the dilution series that meets the test's criterion for growth inhibition. Read a high MIC as a need for much substance. What is called ED50 is the dose at which the effect has come halfway, by size or by number of responders.

Holding throughout (type): functional
Experiment [1] relates to Staphylococcus aureus. Kind of experiment: In vitro minimum inhibitory concentration against Staphylococcus aureus NCTC 10649 using brain-heart infusion agar. A digest of the protocol:
(§1)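 Overnight cultures were grown in BHI broth at 36 °C. Twofold dilutions of a 2000 µg/mL stock were made in BHI agar, giving 200–0.005 µg/mL. Plates received about 10^4 organisms and were incubated for 18 h at 36 °C. MIC was the lowest concentration with no visible growth on the plate.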

Experiment [2] deals with Staphylococcus aureus. Put plainly: In vivo antibacterial activity against Staphylococcus aureus NCTC 10649 infected mouse by oral administration. In short, it runs like this:
(§2)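 Compound was given in water or in dilute NaOH diluted with water, orally or subcutaneously. The dose was split equally between 1 and 5 h post-infection. Groups were 10 mice at ≥3 dose levels. ED50 was calculated from day-6 cumulative mortality by the trimmed Logit method.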

Another experiment deals with Streptococcus pyogenes. Put plainly: In vitro minimum inhibitory concentration against Streptococcus pyogenes 930 using brain-heart infusion agar. In short, it runs like this:
as §1

Another experiment has as its system Escherichia coli. Put plainly: In vitro minimum inhibitory concentration against Escherichia coli Juhl using brain-heart infusion agar. In short, it runs like this:
as §1

In a further experiment the test system is Klebsiella pneumoniae. Kind of experiment: In vitro minimum inhibitory concentration against Klebsiella pneumoniae 8045 using brain-heart infusion agar. A digest of the protocol: as §1
Experiment [3] has as its system Pseudomonas aeruginosa. Kind of experiment: In vitro minimum inhibitory concentration against Pseudomonas aeruginosa A5007 using brain-heart infusion agar. A digest of the protocol: as §1
Experiment [4] deals with Pseudomonas aeruginosa. Put plainly: In vitro minimum inhibitory concentration against Pseudomonas aeruginosa K799 / WT using brain-heart infusion agar. A digest of the protocol:
as §1

The test system of experiment [5] is Staphylococcus aureus. Kind of experiment: In vitro minimum inhibitory concentration against Staphylococcus aureus CMX 553 using brain-heart infusion agar. In short, it runs like this:
as §1

The test system of another experiment is Acinetobacter. Kind of experiment: In vitro minimum inhibitory concentration against Acinetobacter CMX 669 using brain-heart infusion agar. In short, it runs like this:
as §1

The test system of the next experiment is Klebsiella aerogenes. Kind of experiment: In vitro minimum inhibitory concentration against Enterobacter aerogenes ATCC 13048 using brain-heart infusion agar. A digest of the protocol:
as §1

The next experiment deals with Streptococcus equinus. Put plainly: In vitro minimum inhibitory concentration against Streptococcus bovis A5169 using brain-heart infusion agar. In short, it runs like this: as §1
The subject of a further experiment is Streptococcus agalactiae. Kind of experiment: In vitro minimum inhibitory concentration against Streptococcus agalactiae CMX 508 using brain-heart infusion agar. In short, it runs like this:
as §1

The test system of experiment [6] is Staphylococcus epidermidis. Kind of experiment: In vitro minimum inhibitory concentration against Staphylococcus epidermidis 3159 using brain-heart infusion agar. In short, it runs like this: as §1
The subject of experiment [7] is Staphylococcus aureus. Kind of experiment: In vitro minimum inhibitory concentration against Staphylococcus aureus ATCC 6538P using brain-heart infusion agar. A digest of the protocol:
as §1

For experiment [8], the system named is Staphylococcus aureus. Put plainly: In vitro minimum inhibitory concentration against Staphylococcus aureus A 5177 using brain-heart infusion agar. A digest of the protocol:
as §1

The next experiment relates to Enterococcus faecium. Put plainly: In vitro minimum inhibitory concentration against Enterococcus faecium ATCC 8043 using brain-heart infusion agar. In short, it runs like this: as §1
The test system of experiment [9] is Staphylococcus aureus. Kind of experiment: In vivo antibacterial activity against Staphylococcus aureus NCTC 10649 infected mouse by subcutaneous administration. The conditions noted are these: sc. A digest of the protocol:
as §2

Values after ≈ are worked out from the molar mass of the structure shown.

In the case of `O=C(O)c1cn(-c2ccc(F)cc2F)c2cc(N3CCC(=NO)CC3)c(F)cc2c1=O`, the MIC in the experiment on Staphylococcus aureus [1] came out at 0.1 µg/mL (≈ 0.232 µM); against Streptococcus pyogenes, 0.39 µg/mL (≈ 0.904 µM); against Escherichia coli, 0.39 µg/mL (≈ 0.904 µM); with Klebsiella pneumoniae, 0.39 µg/mL (≈ 0.904 µM); in the experiment on Pseudomonas aeruginosa [3], 6.2 µg/mL (≈ 14.4 µM); against Pseudomonas aeruginosa [4] it was 3.1 µg/mL (≈ 7.19 µM). In addition, the minimum inhibitory concentration (MIC) in the experiment with Staphylococcus aureus [5] was determined as 0.1 µg/mL (≈ 0.232 µM); in the experiment with Acinetobacter, 1.56 µg/mL (≈ 3.62 µM); against Klebsiella aerogenes it was 3.1 µg/mL (≈ 7.19 µM); with Streptococcus equinus, 1.56 µg/mL (≈ 3.62 µM); in the experiment with Streptococcus agalactiae it was 0.39 µg/mL (≈ 0.904 µM); in experiment [6], 0.1 µg/mL (≈ 0.232 µM). Further, the MIC worked out at 0.05 µg/mL (≈ 0.116 µM) against Staphylococcus aureus [7], 0.1 µg/mL (≈ 0.232 µM) with Staphylococcus aureus [8] and 0.39 µg/mL (≈ 0.904 µM) in the experiment with Enterococcus faecium. The 50% effective dose (ED50) with Staphylococcus aureus [2] is 6 mg/kg; in the experiment on Staphylococcus aureus [9], 3.2 mg/kg.

Consider `CON=C1CCN(c2cc3c(cc2F)c(=O)c(C(=O)O)cn3-c2ccc(F)cc2F)CC1`, for which the minimal inhibitory concentration (MIC) against Staphylococcus aureus [1] was 0.05 µg/mL (≈ 0.112 µM); in the experiment with Streptococcus pyogenes, 1.56 µg/mL (≈ 3.5 µM); against Escherichia coli it was 0.2 µg/mL (≈ 0.449 µM); against Klebsiella pneumoniae it was 3.1 µg/mL (≈ 6.96 µM); with Pseudomonas aeruginosa [3], greater than 100 µg/mL; with Pseudomonas aeruginosa [4] it was greater than 100 µg/mL. For the same compound, the minimal inhibitory concentration (MIC) against Staphylococcus aureus [5] is 0.2 µg/mL (≈ 0.449 µM); with Acinetobacter, 6.2 µg/mL (≈ 13.9 µM); against Klebsiella aerogenes it was greater than 100 µg/mL; with Streptococcus equinus it was 6.2 µg/mL (≈ 13.9 µM); in the experiment with Streptococcus agalactiae, 1.56 µg/mL (≈ 3.5 µM); in [6] it was 0.1 µg/mL (≈ 0.225 µM). Moreover, the minimum inhibitory concentration (MIC) against Staphylococcus aureus [7] turned out to be 0.05 µg/mL (≈ 0.112 µM); with Staphylococcus aureus [8], 0.1 µg/mL (≈ 0.225 µM); against Enterococcus faecium it was 3.1 µg/mL (≈ 6.96 µM). Moreover, the figures for the median effective dose (ED50) in the experiment on Staphylococcus aureus [2] and in the experiment on Staphylococcus aureus [9] were greater than 12 mg/kg and greater than 8 mg/kg, respectively.

Regarding `O=C(O)c1cn(C2CC2)c2c(F)c(N3CC/C(=N\O)C3)c(F)cc2c1=O`, the MIC worked out at 0.01 µg/mL (≈ 0.0275 µM) in the experiment on Staphylococcus aureus [1]; 0.1 µg/mL (≈ 0.275 µM) in the experiment with Streptococcus pyogenes; 0.02 µg/mL (≈ 0.055 µM) in the experiment on Escherichia coli; 0.05 µg/mL (≈ 0.138 µM) in the experiment with Klebsiella pneumoniae; 0.78 µg/mL (≈ 2.15 µM) in the experiment on Pseudomonas aeruginosa [3]; 0.78 µg/mL (≈ 2.15 µM) in the experiment on Pseudomonas aeruginosa [4]. Moreover, the minimal inhibitory concentration (MIC) with Staphylococcus aureus [5] is 0.02 µg/mL (≈ 0.055 µM); with Acinetobacter it was 0.2 µg/mL (≈ 0.55 µM); in the experiment with Klebsiella aerogenes, 0.39 µg/mL (≈ 1.07 µM); in the experiment with Streptococcus equinus, 0.2 µg/mL (≈ 0.55 µM); against Streptococcus agalactiae, 0.1 µg/mL (≈ 0.275 µM); in experiment [6], 0.02 µg/mL (≈ 0.055 µM). Also, the minimal inhibitory concentration (MIC) is less than 0.005 µg/mL in the experiment on Staphylococcus aureus [7], 0.01 µg/mL (≈ 0.0275 µM) against Staphylococcus aureus [8] and 0.1 µg/mL (≈ 0.275 µM) against Enterococcus faecium. Further, the figures for the ED50 in the experiment on Staphylococcus aureus [2] and in the experiment with Staphylococcus aureus [9] were 3 mg/kg and 1.5 mg/kg, respectively.

For `O=C1CCN(c2nc3c(cc2F)c(=O)c(C(=O)O)cn3-c2ccc(F)cc2F)CC1`, the minimal inhibitory concentration (MIC) is 0.1 µg/mL (≈ 0.24 µM) against Staphylococcus aureus [1]; 1.56 µg/mL (≈ 3.74 µM) against Streptococcus pyogenes; 0.39 µg/mL (≈ 0.934 µM) in the experiment with Escherichia coli; 0.39 µg/mL (≈ 0.934 µM) against Klebsiella pneumoniae; 12.5 µg/mL (≈ 30 µM) against Pseudomonas aeruginosa [3]; 3.1 µg/mL (≈ 7.43 µM) in the experiment with Pseudomonas aeruginosa [4]. Also, the minimum inhibitory concentration (MIC) in the experiment with Staphylococcus aureus [5] was 0.1 µg/mL (≈ 0.24 µM); against Acinetobacter, 1.56 µg/mL (≈ 3.74 µM); with Klebsiella aerogenes, 3.1 µg/mL (≈ 7.43 µM); in the experiment on Streptococcus equinus it was 3.1 µg/mL (≈ 7.43 µM); in the experiment on Streptococcus agalactiae, 1.56 µg/mL (≈ 3.74 µM); in [6] it was 0.2 µg/mL (≈ 0.479 µM). For the same compound, the minimum inhibitory concentration (MIC) is 0.05 µg/mL (≈ 0.12 µM) against Staphylococcus aureus [7], 0.1 µg/mL (≈ 0.24 µM) against Staphylococcus aureus [8] and 1.56 µg/mL (≈ 3.74 µM) in the experiment with Enterococcus faecium.

For `O=C1CCN(c2cc3c(cc2F)c(=O)c(C(=O)O)cn3-c2ccc(F)cc2F)C1`, the MIC against Staphylococcus aureus [1] was 0.39 µg/mL (≈ 0.969 µM); in the experiment with Streptococcus pyogenes, 25 µg/mL (≈ 62.1 µM); with Escherichia coli, 12.5 µg/mL (≈ 31.1 µM); in the experiment with Klebsiella pneumoniae, 6.2 µg/mL (≈ 15.4 µM); in the experiment on Pseudomonas aeruginosa [3], greater than 100 µg/mL; in the experiment on Pseudomonas aeruginosa [4] it was 50 µg/mL (≈ 124 µM). In addition, the MIC in the experiment with Staphylococcus aureus [5] was 1.56 µg/mL (≈ 3.88 µM); with Acinetobacter, 12.5 µg/mL (≈ 31.1 µM); in the experiment on Klebsiella aerogenes, 12.5 µg/mL (≈ 31.1 µM); against Streptococcus equinus it was greater than 100 µg/mL; in the experiment on Streptococcus agalactiae, 12.5 µg/mL (≈ 31.1 µM); in experiment [6], 1.56 µg/mL (≈ 3.88 µM). In addition, the MIC was found to be 0.39 µg/mL (≈ 0.969 µM) in the experiment with Staphylococcus aureus [7], 1.56 µg/mL (≈ 3.88 µM) in the experiment with Staphylococcus aureus [8] and 25 µg/mL (≈ 62.1 µM) against Enterococcus faecium.

As for `NC1CCN(c2nc3c(cc2F)c(=O)c(C(=O)O)cn3-c2ccc(F)cc2F)C1` (configuration not stated) [TOSUFLOXACIN], the minimum inhibitory concentration (MIC) in the experiment on Streptococcus pyogenes was 0.2 µg/mL (≈ 0.495 µM); in the experiment on Escherichia coli, 0.02 µg/mL (≈ 0.0495 µM); with Klebsiella pneumoniae it was 0.02 µg/mL (≈ 0.0495 µM); in the experiment on Pseudomonas aeruginosa [3] it was 0.78 µg/mL (≈ 1.93 µM); with Pseudomonas aeruginosa [4], 0.78 µg/mL (≈ 1.93 µM); in the experiment with Staphylococcus aureus [5], 0.05 µg/mL (≈ 0.124 µM). The MIC against Acinetobacter came to 0.1 µg/mL (≈ 0.247 µM); in the experiment on Klebsiella aerogenes it was 0.05 µg/mL (≈ 0.124 µM); against Streptococcus equinus, 0.39 µg/mL (≈ 0.965 µM); against Streptococcus agalactiae, 0.39 µg/mL (≈ 0.965 µM); in experiment [6] it was 0.1 µg/mL (≈ 0.247 µM); in the experiment on Staphylococcus aureus [7], 0.02 µg/mL (≈ 0.0495 µM). For the same compound, the values for the MIC against Staphylococcus aureus [8] and in the experiment with Enterococcus faecium were 0.05 µg/mL (≈ 0.124 µM) and 0.2 µg/mL (≈ 0.495 µM), respectively.

On to `CON=C1CCN(c2nc3c(cc2F)c(=O)c(C(=O)O)cn3-c2ccc(F)cc2F)CC1`, for which the MIC against Staphylococcus aureus [1] is 0.2 µg/mL (≈ 0.448 µM); in the experiment with Streptococcus pyogenes, 3.1 µg/mL (≈ 6.94 µM); in the experiment on Escherichia coli, 6.2 µg/mL (≈ 13.9 µM); with Klebsiella pneumoniae, 3.1 µg/mL (≈ 6.94 µM); with Pseudomonas aeruginosa [3], 50 µg/mL (≈ 112 µM); in the experiment with Pseudomonas aeruginosa [4], 25 µg/mL (≈ 56 µM). For the same compound, the MIC in the experiment on Staphylococcus aureus [5] was 0.39 µg/mL (≈ 0.874 µM); with Acinetobacter it was 12.5 µg/mL (≈ 28 µM); in the experiment on Klebsiella aerogenes it was 12.5 µg/mL (≈ 28 µM); in the experiment on Streptococcus equinus, 6.2 µg/mL (≈ 13.9 µM); against Streptococcus agalactiae, 1.56 µg/mL (≈ 3.49 µM); in experiment [6] it was 0.39 µg/mL (≈ 0.874 µM). Besides, the MIC against Staphylococcus aureus [7] came to 0.1 µg/mL (≈ 0.224 µM); in the experiment on Staphylococcus aureus [8] it was 0.2 µg/mL (≈ 0.448 µM); in the experiment with Enterococcus faecium, 3.1 µg/mL (≈ 6.94 µM). The median effective dose (ED50) in the experiment on Staphylococcus aureus [2] was greater than 12 mg/kg; in the experiment with Staphylococcus aureus [9], greater than 8 mg/kg.
